Measured values gathered from unrelated publications.
Each line is one published result; the experiments were not run side by side.
HTR2C: 5-hydroxytryptamine receptor 2C (HTR2C, Homo sapiens, UniProt P28335)
HTR2B: 5-hydroxytryptamine receptor 2B (HTR2B, Homo sapiens, UniProt P41595)

Structure (SMILES)	target	read-out	action	technique	concentration	measurement	value
Nc1ncnc2c1ncn2[C@@H]1O[C@H](C[C@@H](N)CC[C@H](N)C(=O)O)[C@@H](O)[C@H]1O	mRNA cap guanine-N(7) methyltransferase (RNMT, Homo sapiens, UniProt O43148)	enzyme activity	inhibitor	–	50 µM	inhibition	85.3%
CC(C)CC(=O)OC[C@H]1O[C@@](C#N)(c2ccc3c(N)ncnn23)[C@H](O)[C@@H]1O	HTR2C	cell-free assay	–	–	20 µM	inhibition	10%
CCOC(=O)Cc1c2c3c(cc(OC)c(OC)c3c3cc(OC)c(OC)cc13)CCN2C	HTR2B	ligand displacement	–	radioligand	10 µM	inhibition	43%
COc1cc(C(F)(F)F)c(OC)cc1C1CCCNC1 (stereo not drawn)	HTR2C	G protein activation	agonist	BRET	–	Emax	85%
CN1CCC[C@H]1c1cccnc1	Neuronal acetylcholine receptor; alpha3/beta4 (Rattus norvegicus, UniProt P04757+P12392)	ligand displacement	–	radioligand	50 µM	inhibition	65.5%
COc1cc2c3c(c1OC)-c1c(OC)ccc(Cl)c1CC3N(C)CC2 (racemic)	HTR2B	ligand displacement	–	radioligand	10 µM	inhibition	87%
c1cncc([C@@H]2CCCN2)c1	HTR2C	ligand displacement	–	–	50 µM	inhibition	-12.7%
COc1cc2cc3c4c(cc(OC)c(OC)c4c2cc1OC)CCN3C	HTR2C	ligand displacement	–	radioligand	10 µM	inhibition	-1%
[2H]c1c([2H])c([C@]2([2H])CCCN2C(=O)C(C)(C)Oc2ccc3cn[nH]c3c2)c([2H])c([2H])c1C([2H])([2H])[2H]	BMP-2-inducible protein kinase (BMP2K, Homo sapiens, UniProt Q9NSY1)	binding	–	competition with immobilised ligand	1 µM	remaining binding	77%
